The record followed here is ChEMBL document CHEMBL1156315, “Discovery of a novel sulfonamide-pyrazolopiperidine series as potent and efficacious gamma-secretase inhibitors” (Bioorg Med Chem Lett, 2010).

In data set [1] the target is Gamma-secretase. Kind of data set: Inhibition of gamma-secretase-mediated notch cleavage in human SNC cells by ELISA. The class given is cell-based. (In general: An ELISA detects its analyte on a solid surface through an enzyme-linked reagent.)
Data set [2] in a line: (§1) Metabolic stability in human liver microsomes assessed as compound remaining after 30 mins in presence of 1 mM NADPH. The class given is ADME, Microsome. The note with it: liver microsomes, read-out: Stability. Put shortly:
(§2)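 Liver microsomes (0.5 mg protein) in phosphate buffer with 1 mM NADPH, incubated 30 min at 37 °C; read-out is the percentage of parent compound remaining.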

Data set [3] concerns the target Gamma-secretase. The experiment in a line: Inhibition of gamma-secretase-mediated APP cleavage in human IMR-32 cells assessed as amyloid beta40 level after 2 hrs by ELISA. It counts as cell-based.
Data set [4] can be described thus: (§3) Metabolic stability in human liver microsomes assessed as compound remaining after 30 mins in presence of 1 mM UDPGA, 100 mM MgCl2 and 25 ug/ml alamethacin. The class given is ADME, Microsome. Particulars: liver microsomes, read-out: Stability. Put shortly:
(§4)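 Glucuronidation conditions: liver microsomes (0.5 mg protein) in phosphate buffer with 1 mM UDPGA, 100 mM MgCl₂ and alamethacin, 30 min at 37 °C; the percentage of compound remaining is reported.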
On the technique in general: Liver microsomes are vesicles of endoplasmic reticulum, rich in cytochrome P450 enzymes.

In data set [5] the target is Gamma-secretase. The experiment in a line: Inhibition of gamma-secretase-mediated notch cleavage in human IMR-32 cells after 2 hrs by ELISA. It counts as cell-based.
The target in data set [6] is Gamma-secretase (Homo sapiens) (UniProt Q96BI3+Q9NZ42+Q8WW43+P49768+Q92542+P49810). The experiment in a line: Inhibition of gamma-secretase-mediated APP cleavage in human SNC cells by ELISA. The class given is cell-based.
For data set [7], the system named is Liver microsomes. The data set is described as §1. The class given is ADME, Microsome. The note with it: microsomes, 0.5 h. The essentials:
as §2

Data set [8] concerns Liver microsomes. The description is as §3. The class given is ADME, Microsome. The note with it: microsomes, 0.5 h. Put shortly:
as §4

Data set [9] has as its system Mus musculus. Kind of data set: Neuroprotective activity in FVB mouse brain assessed as reduction in amyloid beta 40 level at 5 mg/kg, po after 3 hrs. It counts as functional. Details: scale not given: the % may be the effect or the level left. Put shortly: (§5)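 Wild-type FVB mice received a single 5 mg/kg oral dose. Brain Aβ40 reduction and the brain/plasma compound ratio were determined 3 h post-dose.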

A short description of data set [10]: Ratio of drug level in FVB mouse brain to plasma. It counts as ADME, cell-free. Put shortly:
as §5

As usually defined, the IC50 is the concentration at which inhibition is half-maximal. For the compound `O=S(=O)(c1ccc(Cl)cc1)N1Cc2cn[nH]c2CC1c1ccc(Cl)cc1` (racemic), the IC50 came out at 2.59 µM in data set [1], 3.4 nM in data set [3] and 311 nM in data set [5]. The remaining at 0.5 h was 12% in [2] and 33% in data set [4].

On to `O=S(=O)(c1ccc(Cl)cc1)N1CCc2[nH]ncc2C1c1cncnc1` (stereo not drawn), for which the values for the IC50 in [1], in data set [3] and in [5] were 2.31 µM, 12 nM and 120 nM, respectively. For the same compound, the remaining at 0.5 h was determined as 50% in data set [2] and 85% in data set [4].

In the case of `O=S(=O)(c1ccc(Cl)cc1)N1CCCCC1`, the IC50 in data set [3] is more than 30000 nM.

On to `O=S(=O)(c1ccc(Cl)cc1)N1Cc2c[nH]nc2CC1c1ccccc1` (stereo not drawn), for which the IC50 was 6.51 µM in data set [1], 7.7 nM in [3] and 598 nM in data set [5]. Besides, the remaining at 0.5 h in data set [2] worked out at 5%; in [4], 8%. The compound further registered an ED50 in data set [6] of 55.3 nM.

Turning to `CC[C@H]1Cc2n[nH]cc2[C@@H](CC)N1S(=O)(=O)c1ccc(Cl)cc1.Cl`, the IC50 in data set [1] amounted to 6.85 µM; in data set [3], 62.6 nM. The Stability in data set [7] was found to be 0%; in data set [8], 1%.

Turning to `CC1CCCCN1S(=O)(=O)c1ccc(Cl)cc1` (racemic), the IC50 in data set [3] was 8280 nM.

`CC[C@@H]1c2c[nH]nc2C[C@H](c2ccc(Cl)cc2)N1S(=O)(=O)c1ccc(Cl)cc1` (racemic): the results for the IC50 in data set [1], in [3] and in data set [5] were 15.5 µM, 22.4 nM and 126 nM, respectively. For the same compound, the remaining at 0.5 h in data set [2] came out at 4%; in data set [4] it was 25%. For the same compound, the ED50 in data set [6] stood at 182 nM.

In the case of `O=S(=O)(c1ccc(Cl)cc1)N1Cc2c[nH]nc2CC1c1cncnc1` (stereo not drawn), the values for the IC50 in data set [1], in data set [3] and in data set [5] were more than 40 µM, 536 nM and 10400 nM, respectively. The remaining at 0.5 h was determined as 67% in data set [2] and 70% in [4]. In data set [6], this compound came in with an ED50 of 400 nM.

In the case of `O=S(=O)(c1ccc(Cl)cc1)N1Cc2c[nH]nc2CC1c1nccs1` (racemic), the IC50 in [1] turned out to be 33.6 µM; in [3] it was 244 nM; in [5], 5750 nM. Moreover, the remaining at 0.5 h in [2] came out at 54%; in data set [4] it was 8%. In addition, in data set [6], the ED50 worked out at 1270 nM.

On to `CCC1CCCCN1S(=O)(=O)c1ccc(Cl)cc1` (racemic), for which the IC50 in data set [3] came out at 2000 nM.

In the case of `CC[C@H]1Cc2n[nH]cc2CN1S(=O)(=O)c1ccc(Cl)cc1` (racemic), the figures for the IC50 in [1], in [3] and in data set [5] were 0.736 µM, 1.01 nM and 15.3 nM, respectively. Moreover, the remaining at 0.5 h in data set [2] was 18%. Also, the ED50 in data set [6] came out at 19 nM.

The compound `O=S(=O)(c1ccc(Cl)cc1)N1CCc2n[nH]cc2C1c1cncnc1` (stereo not drawn) gave an ED50 in data set [6] of 47.1 nM.

As to `O=S(=O)(c1ccc(Cl)cc1)N1CCc2n[nH]cc2C1c1nccs1` (racemic), the IC50 in [1] is 6.53 µM; in [3], 29.1 nM; in data set [5], 858 nM. Moreover, the remaining at 0.5 h in data set [2] was found to be 57%. Besides, the ED50 in data set [6] worked out at 139 nM.

Turning to `O=S(=O)(c1ccc(Cl)cc1)N1Cc2cn[nH]c2CC1c1cccc(F)c1` (racemic), the IC50 worked out at 11.4 µM in data set [1], 8.3 nM in data set [3] and 662 nM in [5]. The remaining at 0.5 h is 14% in data set [2] and 0% in data set [4].

For orientation: Kp means tissue or fluid exposure divided by exposure in the circulation. Regarding `CC[C@H]1Cc2n[nH]cc2[C@@H](CC)N1S(=O)(=O)c1ccc(Cl)cc1` [ENT A], the Activity in [9] was 25%. Further, the IC50 was found to be 0.07 µM in data set [1], 0.35 nM in data set [3] and 5.8 nM in [5]. For the same compound, the Stability in [8] was 1%. Also, the Kp in data set [10] worked out at 0.8.

With `O=S(=O)(c1ccc(Cl)cc1)N1Cc2c[nH]nc2CC1c1cccc(F)c1` (racemic), in data set [6], the ED50 worked out at 47.1 nM.

Turning to `CC(C)C1Cc2n[nH]cc2CN1S(=O)(=O)c1ccc(Cl)cc1` (racemic), the figures for the IC50 in [1], in data set [3] and in [5] were 6.76 µM, 16.1 nM and 87 nM, respectively. Further, the remaining at 0.5 h in [2] was determined as 5%. The compound further displayed an ED50 in [6] of 86 nM.

As for `CN(C)C(=O)OCC1c2c[nH]nc2CCN1S(=O)(=O)c1ccc(Cl)cc1` (racemic), the IC50 in data set [1] is more than 40 µM; in data set [3], 350 nM; in data set [5], 8250 nM. Also, the remaining at 0.5 h worked out at 15% in [2] and 59% in data set [4]. For the same compound, the ED50 in data set [6] is 5320 nM.

The compound `O=S(=O)(c1ccc(Cl)cc1)N1Cc2c[nH]nc2CC1c1ccc(F)cc1` (racemic) displayed an ED50 in data set [6] of 28 nM.

With `O=S(=O)(c1ccc(Cl)cc1)N1CCCCC1c1ccccc1` (racemic), in [3], the IC50 was determined as 760 nM.

Turning to `CCOC(=O)C1Cc2n[nH]cc2CN1S(=O)(=O)c1ccc(Cl)cc1` (stereo not drawn), the IC50 is more than 40 µM in data set [1], 431 nM in data set [3] and 5850 nM in [5]. The remaining at 0.5 h in data set [2] stood at 8%. Also, in data set [6], the ED50 was found to be 1420 nM.

Turning to `CC[C@H]1Cc2n[nH]cc2[C@@H](CC)N1S(=O)(=O)c1ccc(Cl)cc1` (racemic) [ENT A], the results for the IC50 in data set [1], in data set [3] and in [5] were 0.123 µM, 0.48 nM and 5 nM, respectively. In addition, the Stability in data set [7] stood at 1%. In addition, in [4], the remaining at 0.5 h is 2%.

Consider `C[C@@H]1CCC[C@H](C)N1S(=O)(=O)c1ccc(Cl)cc1`, for which, in data set [3], the IC50 was determined as 1000 nM.

In the case of `CC[C@H]1Cc2n[nH]cc2[C@@H](CC)N1S(=O)(=O)c1ccc(Cl)cc1` (racemic), the ED50 in data set [6] is 1.27 nM.

Turning to `O=S(=O)(c1ccc(Cl)cc1)N1Cc2c[nH]nc2CC1c1cc(F)cc(F)c1` (racemic), the results for the IC50 in [1], in [3] and in data set [5] were 14.1 µM, 9.7 nM and 776 nM, respectively. Further, the remaining at 0.5 h came to 3% in data set [2] and 0% in data set [4]. The compound further had an ED50 in data set [6] of 60.1 nM.

For the compound `O=S(=O)(c1ccc(Cl)cc1)N1Cc2c[nH]nc2CC1Cc1ccccc1` (racemic), the IC50 in data set [1] stood at 16.6 µM; in data set [3], 80.9 nM; in data set [5] it was 1550 nM. Further, in data set [2], the remaining at 0.5 h worked out at 3%. This compound also gave an ED50 in data set [6] of 340 nM.

Turning to `CCOC(=O)C1c2c[nH]nc2CCN1S(=O)(=O)c1ccc(Cl)cc1` (stereo not drawn), the IC50 in [1] turned out to be 10.3 µM; in data set [3], 10.2 nM; in [5], 204 nM. The remaining at 0.5 h in data set [2] and in [4] was 1% each time. This compound also registered an ED50 in data set [6] of 137 nM.

In the case of `O=S(=O)(c1ccc(Cl)cc1)N1CCc2n[nH]cc2C1CO` (stereo not drawn), the IC50 was more than 40 µM in [1], 557 nM in data set [3] and 8660 nM in [5]. In [2], the remaining at 0.5 h came out at 84%. This compound showed an ED50 in [6] of 3130 nM.

For the compound `O=S(=O)(c1ccc(Cl)cc1)N1Cc2cn[nH]c2CC1c1ccc(F)cc1` (racemic), the IC50 is 5.32 µM in data set [1], 5.4 nM in data set [3] and 481 nM in data set [5]. In addition, the remaining at 0.5 h in [2] came out at 6%.

Regarding `CCCC1CCCCN1S(=O)(=O)c1ccc(Cl)cc1` (racemic), the IC50 in data set [3] was determined as 1700 nM.

As to `O=S(=O)(c1ccc(Cl)cc1)N1Cc2c[nH]nc2CC1c1ccc(Cl)cc1` (racemic), in [6], the ED50 is 17.5 nM.

For the compound `CC[C@H]1Cc2n[nH]cc2[C@@H](c2ccc(Cl)cc2)N1S(=O)(=O)c1ccc(Cl)cc1` (racemic), the IC50 came out at 1.57 µM in data set [1], 3.7 nM in data set [3] and 75.5 nM in data set [5]. Besides, the remaining at 0.5 h in [2] amounted to 10%; in data set [4], 31%. Further, the ED50 in data set [6] was 16.7 nM.
